In ChEMBL document CHEMBL1128343, “Synthesis, properties, and pharmacokinetic studies of N2-phenylguanine derivatives as inhibitors of herpes simplex virus thymidine kinases” (J Med Chem, 1995):
pIC50: −log10 of the molar value.

How the values were obtained:
Thymidine kinase [1] = molecular target: T1, Thymidine kinase (Human herpesvirus 2, UniProt Q6L709); test: Inhibition of HSV-2 thymidine kinase, 2 uM [3H]thymidine and ATP as phosphate donor; design: species or system Human alphaherpesvirus 2
T1 sequence (Q6L709 whole entry): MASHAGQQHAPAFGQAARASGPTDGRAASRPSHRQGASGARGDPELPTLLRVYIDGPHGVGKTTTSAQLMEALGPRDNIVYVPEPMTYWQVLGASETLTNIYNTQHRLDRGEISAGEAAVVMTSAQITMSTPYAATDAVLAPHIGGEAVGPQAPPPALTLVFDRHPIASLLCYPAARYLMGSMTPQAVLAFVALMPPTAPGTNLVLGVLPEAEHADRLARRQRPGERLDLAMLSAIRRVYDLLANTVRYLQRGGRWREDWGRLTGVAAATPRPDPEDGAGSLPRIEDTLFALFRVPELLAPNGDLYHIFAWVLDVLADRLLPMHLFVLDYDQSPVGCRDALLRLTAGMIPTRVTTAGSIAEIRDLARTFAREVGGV
In short: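 TK purified by affinity column from HSV2-infected HeLa cells. Activity measured by DE-81 filter binding as phosphorylation of limiting 2 µM [3H]TdR with ATP as phosphate donor. Inhibitors were diluted from DMSO stocks, with matching DMSO in controls.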

Thymidine kinase [2] = molecular target: T2, Thymidine kinase (Human alphaherpesvirus 1, UniProt Q9QNF7); test: Inhibition of HSV-1 thymidine kinase, 1 uM [3H]thymidine and ATP as phosphate donor
T2 sequence (Q9QNF7 whole entry): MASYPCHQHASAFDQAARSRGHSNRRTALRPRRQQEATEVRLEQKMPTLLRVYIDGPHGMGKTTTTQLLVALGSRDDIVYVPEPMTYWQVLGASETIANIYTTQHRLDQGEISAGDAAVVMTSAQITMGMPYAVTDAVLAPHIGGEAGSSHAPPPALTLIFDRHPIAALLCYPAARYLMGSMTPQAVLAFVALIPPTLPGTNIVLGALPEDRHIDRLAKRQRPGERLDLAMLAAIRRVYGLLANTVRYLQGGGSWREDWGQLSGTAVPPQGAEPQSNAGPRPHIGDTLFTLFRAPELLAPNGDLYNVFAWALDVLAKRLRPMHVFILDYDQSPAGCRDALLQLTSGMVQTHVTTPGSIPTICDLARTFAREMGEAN

[3] = Volume of distribution in mice plasma was determined at 40 mg/kg after intravenous administration with saline(pH=11.4) as vehicle; format: ADME, organism-based; design: dose 40 mg/kg, route intravenous; conditions: mouse
In short: (§1)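 Male CD-1 mice (~25 g) received 40 mg/kg iv via the tail vein, dissolved at 10 mg/mL in saline pH 11.4 or 90% aqueous DMSO. Blood was taken at intervals after decapitation, and plasma was diluted 10-fold. Drug was quantified by C8 reverse-phase HPLC with UV at 275 nm. C0 and ke came from a log-linear fit of all points; t1/2 = ln2/ke and Vd = dose/C0.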

Mus musculus [4] = test: Plasma concentration at time-0 was measured in mice at 40 mg/kg after intravenous administration with saline(pH=11.4) as vehicle; format: ADME, organism-based; design: dose 40 mg/kg, route intravenous; conditions: in vivo, pH 11.4, 40 mg/kg, read-out: Co; in short: as §1
[5] = Half life in mice plasma was determined at 40 mg/kg after intravenous administration with saline(pH=11.4) as vehicle; format: ADME, organism-based; design: dose 40 mg/kg, route intravenous; conditions: mouse; in short: as §1
Mus musculus [6] = test: Plasma concentration at time-0 was measured in mice at 100 mg/kg after intraperitoneal administration with saline(pH=11.4) as vehicle; format: ADME, organism-based; design: dose 100 mg/kg, route intraperitoneal; conditions: in vivo, ip, pH 11.4, 100 mg/kg, read-out: Co
In short: (§2)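 Male CD-1 mice (~25 g) received 100 mg/kg ip as a solution in saline pH 11.4 or 90% DMSO. Plasma was collected at intervals after decapitation, diluted 10-fold and stored at −21 °C. Drug was measured by C8 reverse-phase HPLC with UV at 275 nm against spiked-plasma standards (0.11–56 µM). C0 and ke came from least-squares regression of the terminal log-linear phase; t1/2 = ln2/ke.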

[7] = Half life in mice plasma was determined at 100 mg/kg after intraperitoneal administration with saline(pH=11.4) as vehicle; format: ADME, organism-based; design: dose 100 mg/kg, route intraperitoneal; conditions: mouse, ip; in short: as §2
Mus musculus [8] = test: Plasma concentration at time-0 was measured in mice at 40 mg/kg after intravenous administration with 90% DMSO as vehicle; format: ADME, organism-based; design: dose 40 mg/kg, route intravenous; conditions: in vivo, read-out: Co; in short: as §1
[9] = Half life in mice plasma was determined at 100 mg/kg after intraperitoneal administration with 90% DMSO as vehicle; conditions: mouse, ip
[10] = Half life in mice plasma was determined at 40 mg/kg after intravenous administration with 90% DMSO as vehicle; format: ADME, organism-based; design: dose 40 mg/kg, route intravenous; conditions: mouse; in short: as §1
[11] = Volume of distribution in mice plasma was determined at 40 mg/kg after intravenous administration with 90% DMSO as vehicle; format: ADME, organism-based; design: dose 40 mg/kg, route intravenous; conditions: mouse; in short: as §1
Mus musculus [12] = test: Plasma concentration at time-0 was measured in mice at 100 mg/kg after intraperitoneal administration with 90% DMSO as vehicle; conditions: in vivo, ip, read-out: Co
Mus musculus [13] = test: Plasma concentration at time-0 was measured in mice at 100 mg/kg after intraperitoneal administration with 90% DMSO as vehicle; format: ADME, organism-based; design: dose 100 mg/kg, route intraperitoneal; conditions: in vivo, ip, read-out: Co; in short: as §2

SMILES	pIC50 (Thymidine kinase [1])	pIC50 (Thymidine kinase [2])	further results
O=C1N=C(Nc2cccc(C(F)(F)F)c2)N=C2C1N=CN2[C@H]1C[C@H](O)[C@@H](CO)O1 (stereo partly specified)	5.70	5.40	–
O=C1N=C(Nc2ccccc2)N=C2C1N=CN2[C@H]1C[C@H](O)[C@@H](CO)O1 (stereo partly specified)	–	–	Vd [3]: 0.4 L/kg; concentration (Mus musculus [4]): 174 µM; half-life [5]: 7.5 min; concentration (Mus musculus [6]): 11.7 µM; half-life [7]: 60 min
O=c1[nH]c(Nc2cccc(C(F)(F)F)c2)nc2nc[nH]c12	–	–	Vd [3]: 3 L/kg; concentration (Mus musculus [4]): 54.2 µM; half-life [5]: 25 min; concentration (Mus musculus [6]): 10.2 µM
C=CCn1cnc2c(=O)[nH]c(Nc3ccccc3)nc21	6.74	–	–
COCCn1cnc2c(=O)[nH]c(Nc3ccccc3)nc21	5.57	6.21	–
O=c1[nH]c(Nc2cccc(CC(F)(F)F)c2)nc2nc[nH]c12	6.00	6.35	–
O=c1[nH]c(Nc2ccccc2)nc2c1ncn2CCO	–	–	concentration (Mus musculus [8]): 44.7 µM; half-life [9]: 21 min; half-life [10]: 15 min; Vd [11]: 3.3 L/kg; concentration (Mus musculus [12]): 100 µM
O=c1[nH]c(Nc2ccccc2)nc2c1ncn2CCCCO	–	–	concentration (Mus musculus [8]): 49.5 µM; concentration (Mus musculus [13]): 30.5 µM; half-life [10]: 14 min; Vd [11]: 2.7 L/kg
O=c1[nH]c(Nc2cccc(OC(F)(F)F)c2)nc2nc[nH]c12	5.20	5.64	–
O=c1[nH]c(Nc2ccccc2)nc2c1ncn2CC(O)CSCCO (stereo unspecified)	5.80	5.80	–
OCCn1cnc2c(O)nc(Nc3cccc(C(F)(F)F)c3)nc21	4.69	5.33	–
O=c1[nH]c(Nc2cccc(C(Cl)C(F)(F)Cl)c2)nc2nc[nH]c12 (stereo unspecified)	6.33	6.19	–
O=c1[nH]c(Nc2cccc(C(F)F)c2)nc2nc[nH]c12	5.41	5.55	–
O=C(O)Cn1cnc2c(=O)[nH]c(Nc3ccccc3)nc21	5.01	4.91	–
O=c1[nH]c(Nc2cccc(C(Cl)=C(Cl)Cl)c2)nc2[nH]cnc12	4.15	4.15	–
O=c1[nH]c(Nc2ccccc2)nc2c1ncn2CC(O)CO (stereo unspecified)	5.46	5.77	–
